Experimental data as given in ChEMBL document CHEMBL4513216, “Probing the Open Global Health Chemical Diversity Library for Multistage-Active Starting Points for Next-Generation Antimalarials” (ACS Infect Dis, 2020).

Assay: Toxicity liver stage against HepG2, at 10uM
Assay type: cell-based
Set-up: test concentration 10 uM, cell line HepG2-A16-CD81EGFP
Conditions: human, HepG2-A16-CD81EGFP cells; read-out: INHIBITION
Outline: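 Uninfected HepG2-A16-CD81EGFP cells, 3 × 10^3 per well, 1536-well, plated on prespotted compound at 10 μM final, parasite-free screening media added to match infected plates; puromycin 10 μM positive, DMSO 0.5% negative; run in parallel with 48 h PbLuc assay at 37 °C, 5% CO2; viability by CellTiter-Glo luminescence, normalized to controls.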

SMILES | cytotoxicity at 10 µM [%]
Cc1cccc(OC2CCN(C(=O)c3ccc4c(c3)OCO4)CC2)n1 | -5.51
COc1cc(N2CC3(CCN(c4ncccn4)C3)C2)ncn1 | 9.79
CCS(=O)(=O)N1C[C@@H]2COC[C@@H](Cc3nc(C)no3)[C@@H]2C1 | 9.04
CN(C)Cc1nn(C)c2c1CN(C(=O)Nc1ccc(F)cc1)C2 | 6.04
COCCC1COC2(CCN(C(=O)C3CCC3)CC2)C1 (stereo not drawn) | 8.25
O=C(c1ccc[nH]1)N1CCCC2(CCCN2Cc2cccnc2)C1 (stereo not drawn) | 3.83
O=C(C1CC1)N1CC[C@H]2[C@@H]1CCC(=O)N2c1ccccc1 | 10.8
CCS(=O)(=O)NCC1OCCc2cn(CCOC)nc21 (stereo not drawn) | 9.43
c1nc2c(c(C3CCOC3)n1)CCN(Cc1ccoc1)CC2 (stereo not drawn) | 7.01
O=C1NC2(CCc3ccccc31)CCN(C(=O)c1cccnc1)C2 (stereo not drawn) | 5.5
NC(=O)CN(Cc1cccc(Oc2ccccc2)c1)C(=O)C1CC1 | 4.59
Cn1nc2c(cc1=O)CN(CC(=O)NC1CCCCNC1=O)CC2 (stereo not drawn) | 1.9
Cc1csc(N2CCN(C(=O)c3cc(C4CC4)[nH]n3)CC2)n1 | 3.34
CCOc1ccc(S(=O)(=O)NC(=O)c2c(C)noc2C(C)C)cc1 | -3.08
CN(Cc1nccn1C)S(=O)(=O)c1cccc(C#N)c1 | 15.1
CN(CCCc1cc(-c2ccccc2)n[nH]1)C(=O)CCCn1cncn1 | -147
CC(C)CCNC(=O)CCc1ccnc2ccccc12 | -0.69
CC(C)Cn1cnc(S(=O)(=O)NCCc2nnc3ccccn23)c1 | 6.48
O=C(NS(=O)(=O)c1cccc(F)c1)c1ccccc1F | 9.39
Cn1c(N)nnc1SCC1OCCc2ccccc21 (stereo not drawn) | 0.355
CC(=O)c1ccc(CNC(=O)c2cc(C#N)cn2C)nc1C | 5.44
Cn1cc(N2C(=O)C[C@@H]3[C@@H]2CCN3C(=O)c2ccco2)cn1 | -107

SMILES | cytotoxicity at 10 µM [%]
CCn1c2c(ccc1=O)CC(NCc1cnn(C)c1)CC2 (stereo not drawn) | -102
O=C(NCCOCCO)c1cnc(-c2ccccc2)nc1O | 0.701
O=C(CCCc1cn[nH]c1)N1C[C@H](CO)C[C@H](CN2CCCC2)C1 | -10.2
Cc1cc(C(=O)N2CCN[C@H](C)C2)c2ccc(F)cc2n1 | 13.7
CSc1ccccc1C(=O)N1CCOC(CCN(C)C)C1 (stereo not drawn) | 7.46
Cn1c(CN2CCC(O)CC2)nnc1C1CCCN(C(=O)C2CNC2)C1 (stereo not drawn) | 3.19
O=C(CCS(=O)(=O)c1ccccc1)NC1CCOC2(CCOCC2)C1 (stereo not drawn) | 7.56
COCc1nc(CNC2CCC3(CCNCC3)CC2)no1 | -3.13
O=C(Cc1ccc(O)c(Cl)c1)N1CCN(CC2CC2)[C@@H]2CS(=O)(=O)C[C@@H]21 | 5.84
COCc1nc(C(=O)NS(=O)(=O)c2c(C)c(C)cc(C)c2C)cs1 | -8.01
COc1c(CNC2CCN(c3ncccn3)CC2)c(C(C)C)nn1C | -4.81
CCCC(C)C(=O)N1CCC(n2cccc2C(=O)OC)CC1 (stereo not drawn) | -10
CNC(=O)CN1CCO[C@H]2CN(C(=O)c3ccncc3F)C[C@H]21 | -155
O=C(c1ccncc1)N1CC[C@@H]2[C@@H](CC1)OCCN2c1cccnc1 | 8.25
NC(=O)c1nc2c(s1)CCN(Cc1ccccc1)CC2 | 9.61
O=C(NCc1cnc2n1CCN(Cc1cccs1)C2)c1ccno1 | -110
CC(C)CN1CCS(=O)(=O)[C@@H]2CCN(S(=O)(=O)C3CC3)CC[C@@H]21 | 7.8
CN(C)[C@H]1COC[C@@H]2CN(Cc3ccc4c(c3)OCO4)C[C@@H]21 | 4.2
CC(C)N(C)Cc1cncc2c1CCN(CC(=O)N(C)C)C2 | -100
Cc1cc(CN2C[C@@H]3CN(C(=O)c4ccco4)CCO[C@@H]3C2)no1 | -141
O=S(=O)(C1CC1)N1CCc2ncnc(-c3ccncc3)c2CC1 | -3.27
